From ChEMBL document CHEMBL4261606, “Inhibition of LDL oxidation and inflammasome assembly by nitroaliphatic derivatives. Potential use as anti-inflammatory and anti-atherogenic agents” (Eur J Med Chem, 2018)
Calls of active or inactive are those of the source. The rule behind the calls is not given here.

Experiments:
[1] = Antioxidant activity assessed as trolox equivalent of AAPH-induced peroxyl radical scavenging activity at 1.3 to 13 uM up to 140 mins by ORAC-FL assay; assay type: functional
How it was run: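 ORAC: fluorescein (7.5 nM) decay (ex 485/em 512 nm) followed 140 min at 37 °C. Peroxyl radicals came from 30 mM AAPH in 75 mM phosphate pH 7.4 with 100 µM DTPA, compounds at 1.3-13 µM. Curves normalised to initial fluorescence, and net AUC versus concentration compared with Trolox standard (1.5-24 µM). Three independent determinations, mean ± SD.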

Mus musculus [2] = organism: Mus musculus; assay: Antiinflammatory activity in mouse […] cells assessed as reduction in INF-gamma/LPS-induced IL-1beta expression at 5 uM preincubated for 1 hr followed by INF-gamma/LPS addition for 4 hrs by Western blot analysis; assay type: functional, cell-based
How it was run: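 Confluent J774 monolayers preincubated 1 h with compound at 5 µM, then stimulated 4 h at 37 °C, 5% CO₂ with IFN-γ 400 U/mL plus Salmonella enterica LPS 8 µg/mL. Whole-cell lysates resolved by 15% SDS-PAGE and immunoblotted with rabbit anti-IL-1β and Alexa Fluor 680 secondary. Bands quantified by densitometry, with loading checked on paired colloidal-blue gels. Three independent experiments, one-way ANOVA.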

Plasma [3] = assay: Inhibition of AAPH-induced oxidation of human plasma derived LDL assessed as reversal of rate of oxygen consumption at 20 uM added after beginning of propagation phase by high-resolution oxygen electrode
Plasma [4] = assay: Inhibition of AAPH-induced oxidation of human plasma derived LDL assessed as time of delay for initiation of propagation phase by measuring rate of oxygen consumption at 20 uM added before AAPH addition by high-resolution oxygen electrode
Mus musculus [5] = organism: Mus musculus; assay: Antiatherogenic activity in mouse […] cells assessed as foam cell formation by measuring ox-LDL internalization at 2.5 to 5 uM preincubated for 1 hr followed by ox-LDL Dil addition for 4 hrs by Hoechst 3342-staining based fluorescence assay; assay type: functional
How it was run: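 J774 murine macrophages in DMEM with 10% FBS at 80% confluence (~2×10⁵ cells/well) preincubated 1 h with compound (0.3-5 µM range in plate-reader format). DiI-labelled Cu²⁺-oxidised LDL (10 µg/mL) then added for 4 h at 37 °C, 5% CO₂. Cells washed, nuclei stained with Hoechst 3342 (10 µg/mL, 10 min). Read-out is DiI (549/565 nm) to Hoechst (352/461 nm) fluorescence ratio.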

[6] = Cytotoxicity in mouse […] cells assessed as change in cell survival at 0.3 to 5 uM after 2 to 24 hrs by MTT assay; assay type: cell-based
How it was run: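 Confluent J774 cells exposed to compounds in DMEM at 37 °C, 5% CO₂ for 2 h and for 24 h. MTT (0.1 mg/mL in DPBS) then added for 3 h at 37 °C. Formazan dissolved in DMSO/glycine buffer pH 10.5 and absorbance read at 560 nm, with vehicle as reference.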

| Structure (SMILES) | Activity [1] | other results |
| --- | --- | --- |
| CC(Cc1ccc(N(C)C)cc1)[N+](=O)[O-] (stereo unspecified) | 10 equiv | Activity (Mus musculus [2]): Active; inhibition (Plasma [3]): Active; Time (Plasma [4]): 30 min |
| C/C(=C/c1ccc2c(c1)OCO2)[N+](=O)[O-] | 1.6 equiv |  |
| CSc1ccc(/C=C\[N+](=O)[O-])cc1 | 3.5 equiv |  |
| C/C(=C/c1ccc(Br)cc1)[N+](=O)[O-] | 0.45 equiv |  |
| COc1ccc(/C=C\[N+](=O)[O-])cc1 | 0.46 equiv |  |
| CC(=O)Nc1ccc(CC[N+](=O)[O-])cc1 | 0.26 equiv |  |
| O=[N+]([O-])/C=C\c1ccccc1 | 0.29 equiv |  |
| CN(C)c1ccc(/C=C\[N+](=O)[O-])cc1 | 4.2 equiv | Activity (Mus musculus [2]): Active; Activity (Mus musculus [5]): inactive; Activity [6]: Non-Toxic; inhibition (Plasma [3]): inactive; Time (Plasma [4]): 20 min |
| C/C(=C/c1ccc(N(C)C)cc1)[N+](=O)[O-] | 5.4 equiv | Activity (Mus musculus [2]): Active; Activity (Mus musculus [5]): inactive; Activity [6]: Non-Toxic; inhibition (Plasma [3]): inactive; Time (Plasma [4]): 20 min |
| C/C(=C/c1ccc(Cl)cc1)[N+](=O)[O-] | 0.39 equiv |  |
| CN(C)c1ccc(CC[N+](=O)[O-])cc1 | 13 equiv | Activity (Mus musculus [2]): Active; inhibition (Plasma [3]): Active; Time (Plasma [4]): >40 min |
| CC(=O)Nc1ccc(/C=C\[N+](=O)[O-])cc1 | 0.63 equiv |  |
| C/C(=C/c1ccccc1)[N+](=O)[O-] | 0.37 equiv |  |
| O=[N+]([O-])/C=C\c1ccc(Br)cc1 | 0.44 equiv |  |
| CSc1ccc(CC[N+](=O)[O-])cc1 | 2.8 equiv |  |
| COc1ccc(/C=C(/C)[N+](=O)[O-])cc1 | 0.46 equiv |  |
| O=[N+]([O-])/C=C\c1ccc(Cl)cc1 | 0.44 equiv |  |
| O=[N+]([O-])/C=C\c1cccs1 | 0.43 equiv |  |
| C/C(=C/c1cccs1)[N+](=O)[O-] | 0.54 equiv |  |
| O=[N+]([O-])/C=C\c1ccc2c(c1)OCO2 | 0.72 equiv |  |
